An excerpt weighted towards active compounds, which were near 1.8% of everything screened.
Autophagy HCS: autophagy modulation, high-content screen; MEF GFP-LC3 puncta imaging; test concentration mostly 10 µM; calls only at 10 µM (by protocol); 190,000 tested, 0.98% active;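 active = percentage of spot-positive cells more than 3 SD above its plate mean, without a fluorescence outlier flag or 80% toxicity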;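 also: spot-positive cell cutoff set from DMSO-treated cells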
TNAP inh no acc: TNAP (human) inhibition, acceptor-free conditions | P05186 | purified TNAP, CDP-star luminescence, 30 min | inhibition, % at 20 µM | 200,000 tested, 0.26% active | AID 1012;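 active = tissue-nonspecific alkaline phosphatase inhibition above about 50% at 20 µM in the single-dose screen, limit read from the data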;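 also: 0% = DMSO negative control and 100% = EDTA positive control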
TNAP act hi DEA: increases human TNAP activity under high phosphate acceptor concentration; AID 1136; purified TNAP, CDP-star luminescence, 1 M DEA, 30 min; hits give high values; 0 = EDTA background, 1 = DMSO-only activity; P05186; 200,000 tested, under 10 active; activation factor at 20 µM;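 active = activation factor at least 2 at 20 µM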
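Dosing: 20 µM single point. System: human TNAP. Amount: TNAP 1/800 final. Incubation: 30 min, room temperature. Read-out: TNAP activation factor scaled between EDTA and DMSO control wells. Signal: luminescence from CDP-star hydrolysis. Medium: 1 M DEA, pH 9.8, Mg2+, Zn2+. Control set: EDTA negative control, DMSO positive control.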
p47phox inh: p47phox (human) inhibition; p47phox/p22phox peptide binding, fluorescence polarization, 2 h; P14598; AID 1274; inhibition, % at 24.7 µM; 220,000 tested, 0.53% active;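 active = inhibition above about 30%, limit read from the data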;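 also: 0% = p47phox with labelled peptide and 100% = labelled peptide alone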
Target sequence (P14598 whole entry, looked up): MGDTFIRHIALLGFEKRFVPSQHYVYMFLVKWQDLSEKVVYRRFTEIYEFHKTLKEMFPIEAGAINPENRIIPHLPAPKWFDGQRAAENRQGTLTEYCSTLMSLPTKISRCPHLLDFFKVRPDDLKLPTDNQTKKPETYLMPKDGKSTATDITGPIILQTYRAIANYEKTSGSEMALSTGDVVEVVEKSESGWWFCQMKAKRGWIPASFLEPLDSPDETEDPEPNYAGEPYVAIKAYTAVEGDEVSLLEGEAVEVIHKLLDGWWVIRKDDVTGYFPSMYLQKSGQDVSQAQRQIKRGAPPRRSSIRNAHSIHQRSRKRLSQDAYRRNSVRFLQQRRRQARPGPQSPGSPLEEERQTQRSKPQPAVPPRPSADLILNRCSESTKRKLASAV
TNAP inh hi DEA: TNAP (human) inhibition, high acceptor | P05186 | purified TNAP, CDP-star luminescence, 1 M DEA | inhibition, % at 20 µM | 200,000 tested, 0.03% active;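 active = over 50% inhibition of tissue-nonspecific alkaline phosphatase at 20 µM in the single-dose screen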;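 also: plate controls were DMSO wells for no effect and EDTA-quenched wells as full inhibition for full effect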
Insulin prom up: MIN6 insulin promoter up-regulation; MIN6 insulin promoter-GFP reporter, high-content imaging; hits give high values; z-score at 5 µM; 190,000 tested, 0.3% active;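 active = z-score above 3 at 5 µM with at least 500 cells counted in the well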
An asterisk follows results filed as active; i = inactive; / = no result shown; + = active, no number.

SMILES | Autophagy HCS | TNAP inh no acc | TNAP act hi DEA | p47phox inh | TNAP inh hi DEA | Insulin prom up
COc1ccc(-c2nnc(CSc3nc4ccccc4c(=O)n3CC(C)C)o2)cc1OC | i | -7 | 1 | 37* | -3 | -0.91
CCOc1ccccc1NC(=O)c1cc(-c2ccncc2)nc2c(Cl)cccc12 | i | 1 | 1 | 40* | -4 | -0.77
Cc1ccc(NC(=S)Nc2ccc3nc(-c4ccccn4)c(-c4ccccn4)nc3c2)cc1C | i | 9 | 1 | 112* | 5 | -0.2
CCC(=O)N1CCN(c2ccccc2NC(=O)COc2cc(C)ccc2C(C)C)CC1 | i | -5 | 1 | -11 | 0 | -3.3
CCN1CCN(c2cc(C)c3cc(NC(=O)c4ccc(Br)o4)ccc3n2)CC1 | + | 4 | 0.9 | -47 | 9 | -0.79
CC(=O)c1ccc(Nc2cc(C)nc3c(C)cc(C)cc23)cc1 | + | 0 | 0.9 | 1 | 9 | /
O=C(NCC(=O)N1CCN(S(=O)(=O)c2cccs2)CC1)c1ccc(Cl)cc1 | i | -4 | 1 | -10 | 0 | -0.63
O=C(/C=C\c1ccc(-c2cccc([N+](=O)[O-])c2)o1)N1CCOCC1 | i | -3 | 1 | -133 | 0 | 0.29
CCc1cccc2cc3c(N)c(C(=O)Nc4ccc(S(=O)(=O)N5CCCC5)cc4)sc3nc12 | + | 6 | 1 | -35 | 3 | /
Oc1c(C(Nc2ccccn2)c2cccnc2)cc(Cl)c2cccnc12 (stereo unspecified) | + | -17 | 1.1 | 7 | -7 | -0.41
Cc1ccc(N=C2CSC(=O)N2)cc1 | i | -8 | 1 | -4 | -1 | /
Cc1ccc([N+](=O)[O-])cc1-c1ccc(/C=C(\C#N)c2[nH]nc(N)c2C#N)o1 | i | -11 | 0.9 | 38* | 8 | -0.04
CN1CCN(c2ccc([N+](=O)[O-])cc2S(=O)(=O)N2CCOCC2)CC1 | i | -5 | 1 | 0 | -1 | /
Cc1cc(-c2ccccc2)nc(N(C)N)c1S(C)(=O)=O | i | -14 | 1.1 | 2 | -5 | -0.33
Cc1noc(NS(=O)(=O)c2ccc(NC(=O)CSc3n[nH]c(-c4ccccc4)n3)cc2)c1C | i | 60* | 0.9 | -14 | 8 | 1.2
O=C(Nc1nnc(SCc2c(Cl)cccc2Cl)s1)c1ccc2ncsc2c1 | i | -4 | 1.1 | 1 | -6 | -0.11
Cn1c(N)c(C(=O)c2ccc(C#N)cc2)c(=O)n(C)c1=O | i | -5 | 1 | -3 | -2 | -0.54
CCN1CCCC1CNC(=O)c1cc2c(-c3ccc(Cl)cc3)nn(C)c2s1 (stereo unspecified) | + | -4 | 1 | -44 | -4 | -1.9
Cc1cccc(-n2[nH]c3c4c(ccc3c2=O)C(=O)c2ccccc2C4=O)c1 | i | 5 | 0.9 | 50* | 8 | -0.27
O=C(c1cc(COc2ccc(F)cc2Cl)on1)N1CCCC(c2ccccc2)C1 (stereo unspecified) | + | -7 | 1 | -11 | -5 | -0.12
O=P(O)(O)c1ccccc1OCCCCCOc1ccccc1P(=O)(O)O | i | 89* | 0.9 | -2 | 12 | 0.01
COc1cc(/C=N/NC(=O)CSc2ccccn2)ccc1OC(C)C | / | / | / | 0 | / | 0.19
CCc1ccc(-c2nc(CN3CCC(C(=O)NCCN(CC)c4ccccc4)CC3)c(C)o2)cc1 | i | -182 | 1.5 | -18 | -52 | -1.7
CC1CCCCN1C(=O)COC(=O)c1n[nH]c2ccccc12 (stereo unspecified) | i | 55* | 1 | -10 | -3 | -0.22
CCN1/C(=C/C(C)=C/c2sc3ccccc3[n+]2CC)Sc2ccccc21 | i | 59* | 0.6 | -233 | 44 | -3.5
SMILES | Autophagy HCS | TNAP inh no acc | TNAP act hi DEA | p47phox inh | TNAP inh hi DEA | Insulin prom up
Cc1ccc(Cl)c(NC(=O)COC(=O)c2ccccc2C(=O)c2ccc(Cl)c([N+](=O)[O-])c2)c1Cl | + | -7 | 1 | -7 | -2 | -0.15
CC(=O)N1C=Cc2c(c(C)c3c([nH]c4ccccc43)c2C)C1 | / | / | / | 77* | / | /
Cc1sc2nc(NCCO)[nH]c(=O)c2c1C | i | -20 | 1.1 | 9 | -6 | -0.81
COc1ccc(-c2nc(C#N)c(N3CCC(C(N)=O)CC3)o2)cc1 | i | 2 | 1 | -15 | -4 | /
O=C(c1cncs1)N1CCCC(CNS(=O)(=O)c2cccs2)C1 (stereo unspecified) | i | -12 | 1.1 | 9 | -8 | 0.75
CCc1nc2ccccc2n1CC1CC1(Cl)Cl (stereo unspecified) | i | -4 | 1 | -12 | -1 | 2.4
CN(C)c1ccc(/C=C2/C=C(c3ccc4c(c3)CCCC4)OC2=O)cc1 | / | / | / | 45* | / | 0.21
CCNC(=O)/C(=C\C=C\c1ccccc1)NC(=O)c1ccc(Br)o1 | i | -8 | 1 | -6 | -3 | 0.02
C=CCOc1c(CNc2nccs2)cccc1OCC | i | -13 | 1 | 36* | -4 | 1.1
CCCN(CCC)CCCNC(=S)Nc1ccc2nc(N3CCN(C)CC3)cc(C)c2c1 | + | 0 | 1 | 4 | -2 | -0.34
Cc1cc(C)c2ccc(=O)n(CC(=O)N/N=C/c3ccccc3Cl)c2n1 | / | / | / | -3 | / | 1.1
COc1ccc2c(c1)c(CC(=O)OCC(=O)O)c(C)n2C(=O)c1ccc(Cl)cc1 | + | 5 | 1 | -13 | -3 | 0.13
CCNc1nc(NCC)n2c(SCC(=O)N(CC)C3CCCCC3)nnc2n1 | i | -8 | 1 | -4 | 3 | -2.6
CCCN(CCC)CCCNC(=S)Nc1ccc2nc(N3CCN(CC)CC3)cc(C)c2c1 | i | -7 | 1.1 | -3 | -8 | -0.16
Cc1ccc(SCc2cc(=O)[nH]c(/N=C(\N)Nc3ccc(C)c(C)c3)n2)cc1 | i | -17 | 1 | 0 | -5 | /
O=c1c(C(c2ccc(F)cc2)c2c(O)nc3n(c2=O)CCS3)c(O)nc2n1CCS2 | / | / | / | -10 | / | 0.58
COc1ccc(C)c2sc(=NC(=O)c3ccc(C(C)=O)cc3)n(C)c12 | / | / | / | -1 | / | -0.2
S=C1NCCOCCOCCNC(=S)N2CCOCCOCCN1CCOCCOCC2 | i | -8 | 1.1 | 1 | -5 | -0.24
Cc1ccc(S(=O)(=O)Nc2cccc3cccnc23)cc1 | + | -13 | 1.1 | -2 | -9 | -0.14
NS(=O)(=O)c1ccc(N2C(=O)C(=O)/C(=C(/O)c3ccccc3)C2c2ccc(Cl)cc2)cc1 (stereo unspecified) | / | / | / | -2 | / | 0.16
Cc1cc(C)c2nc(C(F)(F)F)nc(N3CC(C)OC(C)C3)c2c1 (stereo unspecified) | i | -4 | 1 | 45* | 0 | -1.1
COc1cc(NC(=O)c2cccc(Cl)c2)ccc1NC(=O)c1cccs1 | + | -5 | 1 | -5 | -5 | /
c1ccc2c(N3CCOCC3)nc(N3CCOCC3)nc2c1 | i | -13 | 1 | -15 | -4 | /
COc1cc(C2N(c3ccc(Cl)cc3)C(=O)C3CCCN32)cc(OC)c1OC (stereo unspecified) | i | -18 | 1.1 | -22 | -9 | -0.6
O=c1c(Cl)c2oc3ccccc3nc-2c2ccccc12 | + | 2 | 1 | 0 | 2 | /

From PubChem
